Test results as given in ChEMBL document CHEMBL1782034, “Design, synthesis and biological evaluation of novel substituted benzoylguanidine derivatives as potent Na+/H+ exchanger inhibitors” (Bioorg Med Chem Lett, 2009).
Activity calls are given as the source filed them.

Tests used:
[1] = system: Rattus norvegicus; assay: Cardioprotective activity against ischemia-reperfusion injury in iv dosed Sprague-Dawley rat assessed as decrease in malondialdehyde; type: functional, organism-based
How it was run: (§1)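 Rats undergo 45 min coronary artery occlusion followed by 90 min reperfusion. Compound is given iv 5 min before reperfusion at 1, 0.5 or 0.25 mg/kg. Prepared serum is assayed for CK, LDH and SOD activities and MDA content as injury indicators, versus sham and model groups.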

[2] = system: Rattus norvegicus; assay: Cardioprotective activity against ischemia-reperfusion injury in iv dosed Sprague-Dawley rat assessed as increase in SOD activity in serum; type: functional, organism-based; how it was run: as §1
[3] = system: Rattus norvegicus; assay: Cardioprotective activity against ischemia-reperfusion injury in Sprague-Dawley rat assessed as decrease in myocardial infarct size at 1 mg/kg, iv; type: functional, organism-based; design: dose 1 mg/kg; details: Myocardium
How it was run: (§2)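 In vivo rat model: coronary artery ligated 45 min, then the ligature is loosened for 90 min of reperfusion. Compound is given as an iv bolus 5 min before reperfusion at 1, 0.5 or 0.25 mg/kg. Infarct size is expressed as a percentage of left ventricle area (IS/LV%). n = 8; compared against sham and model groups.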

[4] = system: Rattus norvegicus; assay: Cardioprotective activity against ischemia-reperfusion injury in Sprague-Dawley rat assessed as decrease in creatine kinase release at 1 mg/kg, iv; type: functional, organism-based; design: dose 1 mg/kg; how it was run: as §1
[5] = system: Rattus norvegicus; assay: Cardioprotective activity against ischemia-reperfusion injury in Sprague-Dawley rat assessed as decrease in LDH release at 1 mg/kg, iv; type: functional, organism-based; design: dose 1 mg/kg; how it was run: as §1
[6] = system: Rattus norvegicus; assay: Cardioprotective activity against ischemia-reperfusion injury in Sprague-Dawley rat assessed as decrease in malondialdehyde at 1 mg/kg, iv; type: functional, organism-based; design: dose 1 mg/kg; how it was run: as §1
[7] = system: Rattus norvegicus; assay: Cardioprotective activity against ischemia-reperfusion injury in Sprague-Dawley rat assessed as increase in SOD activity in serum at 1 mg/kg, iv; type: functional, organism-based; design: dose 1 mg/kg; how it was run: as §1
[8] = species on record: Rattus norvegicus; assay: Cardioprotective activity against Langendorff perfused Sprague-Dawley rat heart assessed as increase in coronary flow at 2 to 50 uM; type: functional, organism-based
How it was run: (§3)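 Isolated hearts are equilibrated 20 min, perfused at a low rate (0.5 ml/min) for 30 min with compound in the perfusate, then reperfused 30 min. Coronary flow at the start and at the end of reperfusion is expressed as a ratio to the end-of-equilibration value. n = 10.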

[9] = species on record: Rattus norvegicus; assay: Cardioprotective activity against Langendorff perfused Sprague-Dawley rat heart assessed as increase in ATP content in homogenates at 2 to 50 uM; type: functional
How it was run: (§4)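 Isolated rat hearts: 20 min equilibration, then 30 min low-rate perfusion (0.5 ml/min), then 30 min reperfusion. Drug is added to the perfusate during the low-rate period only. After reperfusion, the heart tissue homogenate is assayed for Na+-K+ ATPase activity, lactate (LD) content and ATP content. n = 10; compared against sham and model groups.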

[10] = species on record: Rattus norvegicus; assay: Cardioprotective activity against Langendorff perfused Sprague-Dawley rat heart assessed as increase in […]-K+ ATPase activity in homogenates at 2 to 50 uM; type: functional; how it was run: as §4
[11] = species on record: Rattus norvegicus; assay: Cardioprotective activity against Langendorff perfused Sprague-Dawley rat heart assessed as decrease in lactic acid content in homogenates at 2 to 50 uM; type: functional; how it was run: as §4
[12] = species on record: Rattus norvegicus; assay: Cardioprotective activity against Langendorff perfused Sprague-Dawley rat heart assessed as increase in myocardial energy metabolism; type: functional, organism-based; how it was run: as §4
[13] = species on record: Rattus norvegicus; assay: Cardioprotective activity against Langendorff perfused Sprague-Dawley rat heart assessed as increase in relaxing coronary artery at 10 uM; type: functional, organism-based; how it was run: as §3
[14] = species on record: Rattus norvegicus; assay: Cardioprotective activity against Langendorff perfused Sprague-Dawley rat heart assessed as increase in relaxing coronary artery at 50 uM; type: functional, organism-based; how it was run: as §3
[15] = system: Rattus norvegicus; assay: Cardioprotective activity against ischemia-reperfusion injury in iv dosed Sprague-Dawley rat assessed as decrease in myocardial infarct size; type: functional, organism-based; details: Myocardium; how it was run: as §2
[16] = system: Rattus norvegicus; assay: Cardioprotective activity against ischemia-reperfusion injury in iv dosed Sprague-Dawley rat assessed as decrease in creatine kinase release; type: functional, organism-based; how it was run: as §1
[17] = system: Rattus norvegicus; assay: Cardioprotective activity against ischemia-reperfusion injury in iv dosed Sprague-Dawley rat assessed as decrease in LDH release; type: functional, organism-based; how it was run: as §1
[18] = species on record: Rattus norvegicus; assay: Cardioprotective activity against Langendorff perfused Sprague-Dawley rat heart assessed as increase in myocardial energy metabolism at 10 uM; type: functional, organism-based; how it was run: as §4

Measured: Activity

COc1ccc(CN2CCN(Cc3ccc(C(=O)N=C(N)N)cc3[N+](=O)[O-])CC2)c(OC)c1OC
active: [1] Dose-dependent effect | [2] Dose-dependent effect | [3] | [4] | [5] | [6] | [7] | [8] | [9] | [10] | [11] | [12] Dose-dependent effect | [13] | [14] | [15] Dose-dependent effect | [16] Dose-dependent effect | [17] Dose-dependent effect

CC(C)c1ccc(C(=O)N=C(N)N)cc1S(C)(=O)=O
active: [3] | [4] | [5] | [6] | [7] | [18] | [13]
